ChEMBL document CHEMBL1127424, “7-azetidinylquinolones as antibacterial agents. 2. Synthesis and biological activity of 7-(2,3-disubstituted-1-azetidinyl)-4-oxoquinoline- and -1,8-naphthyridine-3-carboxylic acids. Properties and structure-activity relationships of quinolones with an azetidine moiety” (J Med Chem, 1994)
Converted amounts (≈) assume the structure as drawn. One block for each compound: values may come before it.

Experiments:
[1] = HPLC capacity factor (k'); assay type: ADME
In short: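 Ion-pair reversed-phase HPLC on ODS-2 (10 μm) at 45 °C. Mobile phase: 10 mM sodium heptanesulfonate plus 50 mM KH2PO4 (pH 3.5)–methanol 45:55, 1 mL/min. Samples at 100 μg/mL in DMF, injected in duplicate, UV 280 nm. k' = (tR − t0)/t0.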

[2] = tested on: Staphylococcus epidermidis; assay: In vitro minimum inhibitory concentration for Staphylococcus epidermidis ATCC 155-1; assay type: functional
In short: (§1)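 Serial 2-fold agar dilution in Mueller Hinton medium, run alongside a reference quinolone. Inoculum adjusted to 10⁸ cfu/mL; compound range 0.007–16 μg/mL.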

Proteus vulgaris = assay: In vitro minimum inhibitory concentration for Proteus vulgaris ATCC 8427; assay type: functional; in short: as §1
Pseudomonas aeruginosa = assay: In vitro minimum inhibitory concentration for Pseudomonas aeruginosa ATCC 10145; assay type: functional; in short: as §1
Escherichia coli = assay: In vitro minimum inhibitory concentration for Escherichia coli ATCC 10799; assay type: functional; in short: as §1
Klebsiella pneumoniae = assay: In vitro minimum inhibitory concentration to inhibit Klebsiella pneumoniae ATCC 10031; assay type: functional; in short: as §1
Bacillus subtilis = assay: In vitro minimum inhibitory concentration for Bacillus subtilis ATCC 6633; assay type: functional; in short: as §1
Enterococcus faecalis = assay: In vitro minimum inhibitory concentration for Streptococcus faecalis ATCC 10541; assay type: functional; in short: as §1
Morganella morganii = assay: In vitro minimum inhibitory concentration for Morganella morganii ATCC 8019; assay type: functional; in short: as §1
Staphylococcus aureus = assay: In vitro minimum inhibitory concentration for Staphylococcus aureus ATCC 25178; assay type: functional; in short: as §1
Enterobacter cloacae = assay: In vitro minimum inhibitory concentration for Enterobacter cloacae ATCC 23355; assay type: functional
Bacillus cereus = assay: In vitro minimum inhibitory concentration for Bacillus cereus ATCC 11778; assay type: functional; in short: as §1

- Log k' [1]: -0.0356
SMILES: CCNCC1(C)CN(c2cc3c(cc2F)c(=O)c(C(=O)O)cn3C2CC2)C1

- Log k' [1]: 0.0367
SMILES: CCn1cc(C(=O)O)c(=O)c2c(N)c(F)c(N3CC(C)(N)C3)c(F)c21

- MIC [2]: 0.5 µg/mL (≈ 1.37 µM)
- MIC (Proteus vulgaris): 0.5 µg/mL (≈ 1.37 µM)
- Log k' [1]: 0.679
- MIC (Pseudomonas aeruginosa): 8 µg/mL (≈ 22 µM)
- MIC (Escherichia coli): 1 µg/mL (≈ 2.74 µM)
- MIC (Klebsiella pneumoniae): 0.5 µg/mL (≈ 1.37 µM)
- MIC (Bacillus subtilis): 0.12 µg/mL (≈ 0.329 µM)
- MIC (Enterococcus faecalis): 8 µg/mL (≈ 22 µM)
- MIC (Morganella morganii): 1 µg/mL (≈ 2.74 µM)
- MIC (Staphylococcus aureus): 1 µg/mL (≈ 2.74 µM)
- MIC (Enterobacter cloacae): 0.5 µg/mL (≈ 1.37 µM)
- MIC (Bacillus cereus): 0.5 µg/mL (≈ 1.37 µM)
SMILES: CC[C@H]1[C@@H](O)CN1c1c(F)cc2c(=O)c(C(=O)O)cn(C3CC3)c2c1F

- MIC [2]: 0.25 µg/mL (≈ 0.714 µM)
- MIC (Proteus vulgaris): 0.25 µg/mL (≈ 0.714 µM)
- Log k' [1]: 0.462
- MIC (Pseudomonas aeruginosa): 8 µg/mL (≈ 22.8 µM)
- MIC (Escherichia coli): 0.5 µg/mL (≈ 1.43 µM)
- MIC (Klebsiella pneumoniae): 0.015 µg/mL (≈ 0.0428 µM)
- MIC (Bacillus subtilis): 0.015 µg/mL (≈ 0.0428 µM)
- MIC (Enterococcus faecalis): 2 µg/mL (≈ 5.71 µM)
- MIC (Morganella morganii): 0.5 µg/mL (≈ 1.43 µM)
- MIC (Staphylococcus aureus): 0.25 µg/mL (≈ 0.714 µM)
- MIC (Enterobacter cloacae): 0.25 µg/mL (≈ 0.714 µM)
- MIC (Bacillus cereus): 0.25 µg/mL (≈ 0.714 µM)
SMILES: C[C@H]1[C@@H](O)CN1c1c(F)cc2c(=O)c(C(=O)O)cn(C3CC3)c2c1F

- MIC [2]: 0.12 µg/mL (≈ 0.346 µM)
- MIC (Proteus vulgaris): 0.5 µg/mL (≈ 1.44 µM)
- Log k' [1]: -0.0223
- MIC (Pseudomonas aeruginosa): 2 µg/mL (≈ 5.77 µM)
- MIC (Escherichia coli): 0.25 µg/mL (≈ 0.722 µM)
- MIC (Klebsiella pneumoniae): 0.06 µg/mL (≈ 0.173 µM)
- MIC (Bacillus subtilis): 0.06 µg/mL (≈ 0.173 µM)
- MIC (Enterococcus faecalis): 2 µg/mL (≈ 5.77 µM)
- MIC (Morganella morganii): 0.25 µg/mL (≈ 0.722 µM)
- MIC (Staphylococcus aureus): 0.12 µg/mL (≈ 0.346 µM)
- MIC (Enterobacter cloacae): 0.12 µg/mL (≈ 0.346 µM)
- MIC (Bacillus cereus): 0.06 µg/mL (≈ 0.173 µM)
SMILES: CC1(C)[C@@H](N)CN1c1nc2c(cc1F)c(=O)c(C(=O)O)cn2C1CC1

- Log k' [1]: 0.238
SMILES: CC1(N)CN(c2c(F)cc3c(=O)c(C(=O)O)cn(-c4ccc(F)cc4F)c3c2F)C1

- Log k' [1]: -0.0332
SMILES: CC1(N)CN(c2c(F)cc3c(=O)c(C(=O)O)cn(CCF)c3c2Cl)C1

- Log k' [1]: -0.1706
SMILES: CC1(N)CN(c2nc3c(cc2F)c(=O)c(C(=O)O)cn3CCF)C1

- Log k' [1]: 0.2546
SMILES: CC1(N)CN(c2c(F)cc3c(=O)c(C(=O)O)cn(-c4ccc(F)cc4)c3c2Cl)C1

- Log k' [1]: 0.7188
SMILES: O=C(O)c1cn(C2CC2)c2cc(N3CCC3)c(F)cc2c1=O

- MIC [2]: 0.06 µg/mL (≈ 0.181 µM)
- MIC (Proteus vulgaris): 0.06 µg/mL (≈ 0.181 µM)
- Log k' [1]: 0.407
- MIC (Pseudomonas aeruginosa): 2 µg/mL (≈ 6.02 µM)
- MIC (Escherichia coli): 0.25 µg/mL (≈ 0.752 µM)
- MIC (Klebsiella pneumoniae): 0.015 µg/mL (≈ 0.0451 µM)
- MIC (Bacillus subtilis): 0.015 µg/mL (≈ 0.0451 µM)
- MIC (Enterococcus faecalis): 2 µg/mL (≈ 6.02 µM)
- MIC (Morganella morganii): 0.25 µg/mL (≈ 0.752 µM)
- MIC (Staphylococcus aureus): 0.12 µg/mL (≈ 0.361 µM)
- MIC (Enterobacter cloacae): 0.12 µg/mL (≈ 0.361 µM)
- MIC (Bacillus cereus): 0.06 µg/mL (≈ 0.181 µM)
SMILES: C[C@@H]1[C@@H](O)CN1c1cc2c(cc1F)c(=O)c(C(=O)O)cn2C1CC1

- Log k' [1]: 0.25
SMILES: CNC1CN(c2c(F)cc3c(=O)c(C(=O)O)cn(-c4ccc(F)cc4F)c3c2Cl)C1

- Log k' [1]: 0.0374
SMILES: CC1(N)CN(c2cc3c(cc2F)c(=O)c(C(=O)O)cn3CCF)C1

- Log k' [1]: -0.0388
SMILES: CC1(N)CN(c2nc3c(cc2F)c(=O)c(C(=O)O)cn3-c2ccc(F)cc2)C1

- Log k' [1]: 0.2148
SMILES: CC1(O)CN(c2cc3c(cc2F)c(=O)c(C(=O)O)cn3C2CC2)C1

- Log k' [1]: 0.3264
SMILES: O=C(O)c1cn(C2CC2)c2c(F)c(N3CC(O)C3)c(F)cc2c1=O

- Log k' [1]: -0.0118
SMILES: CCNCC1(C)CN(c2c(F)cc3c(=O)c(C(=O)O)cn(C4CC4)c3c2F)C1

- Log k' [1]: 0.7591
SMILES: CCC1(O)CN(c2c(F)cc3c(=O)c(C(=O)O)cn(C4CC4)c3c2F)C1

- Log k' [1]: -0.0773
SMILES: CNC1CN(c2nc3c(cc2F)c(=O)c(C(=O)O)cn3C2CC2)C1

- Log k' [1]: 0.2742
SMILES: CCNCC1CN(c2c(F)cc3c(=O)c(C(=O)O)cn(C4CC4)c3c2F)C1

- Log k' [1]: 0.1106
SMILES: CC1(N)CN(c2c(F)cc3c(=O)c(C(=O)O)cn(-c4ccc(F)cc4)c3c2F)C1

- Log k' [1]: 0.3448
SMILES: CC1(N)CN(c2c(F)cc3c(=O)c(C(=O)O)cn(-c4ccc(F)cc4F)c3c2Cl)C1

- Log k' [1]: 0.0408
SMILES: CNC1(C)CN(c2nc3c(cc2F)c(=O)c(C(=O)O)cn3C2CC2)C1

- Log k' [1]: -0.106
SMILES: CCNCC1CN(c2cc3c(cc2F)c(=O)c(C(=O)O)cn3C2CC2)C1

- Log k' [1]: -0.1549
SMILES: NCC1CN(c2cc3c(cc2F)c(=O)c(C(=O)O)cn3C2CC2)C1

- Log k' [1]: 0.3487
SMILES: Nc1c(F)c(N2CC(O)C2)c(F)c2c1c(=O)c(C(=O)O)cn2C1CC1

- MIC [2]: 0.12 µg/mL (≈ 0.329 µM)
- MIC (Proteus vulgaris): 0.25 µg/mL (≈ 0.686 µM)
- Log k' [1]: 0.6899
- MIC (Pseudomonas aeruginosa): 2 µg/mL (≈ 5.49 µM)
- MIC (Escherichia coli): 1 µg/mL (≈ 2.74 µM)
- MIC (Klebsiella pneumoniae): 0.015 µg/mL (≈ 0.0412 µM)
- MIC (Bacillus subtilis): 0.015 µg/mL (≈ 0.0412 µM)
- MIC (Enterococcus faecalis): 0.5 µg/mL (≈ 1.37 µM)
- MIC (Morganella morganii): 0.5 µg/mL (≈ 1.37 µM)
- MIC (Staphylococcus aureus): 0.12 µg/mL (≈ 0.329 µM)
- MIC (Enterobacter cloacae): 0.5 µg/mL (≈ 1.37 µM)
- MIC (Bacillus cereus): 0.12 µg/mL (≈ 0.329 µM)
SMILES: C[C@H]1N(c2c(F)cc3c(=O)c(C(=O)O)cn(C4CC4)c3c2F)C[C@]1(C)O

- Log k' [1]: -0.0782
SMILES: CC1(CN)CN(c2cc3c(cc2F)c(=O)c(C(=O)O)cn3C2CC2)C1

- MIC [2]: 0.12 µg/mL (≈ 0.346 µM)
- MIC (Proteus vulgaris): 0.25 µg/mL (≈ 0.722 µM)
- Log k' [1]: 0.599
- MIC (Pseudomonas aeruginosa): 2 µg/mL (≈ 5.77 µM)
- MIC (Escherichia coli): 0.25 µg/mL (≈ 0.722 µM)
- MIC (Klebsiella pneumoniae): 0.12 µg/mL (≈ 0.346 µM)
- MIC (Bacillus subtilis): 0.03 µg/mL (≈ 0.0866 µM)
- MIC (Enterococcus faecalis): 2 µg/mL (≈ 5.77 µM)
- MIC (Morganella morganii): 0.5 µg/mL (≈ 1.44 µM)
- MIC (Staphylococcus aureus): 0.25 µg/mL (≈ 0.722 µM)
- MIC (Enterobacter cloacae): 0.25 µg/mL (≈ 0.722 µM)
- MIC (Bacillus cereus): 0.12 µg/mL (≈ 0.346 µM)
SMILES: C[C@H]1N(c2cc3c(cc2F)c(=O)c(C(=O)O)cn3C2CC2)C[C@]1(C)O

- MIC [2]: 0.12 µg/mL (≈ 0.33 µM)
- MIC (Proteus vulgaris): 0.25 µg/mL (≈ 0.688 µM)
- Log k' [1]: 0.1903
- MIC (Pseudomonas aeruginosa): 2 µg/mL (≈ 5.5 µM)
- MIC (Escherichia coli): 0.12 µg/mL (≈ 0.33 µM)
- MIC (Klebsiella pneumoniae): 0.03 µg/mL (≈ 0.0826 µM)
- MIC (Bacillus subtilis): 0.015 µg/mL (≈ 0.0413 µM)
- MIC (Enterococcus faecalis): 0.5 µg/mL (≈ 1.38 µM)
- MIC (Morganella morganii): 0.12 µg/mL (≈ 0.33 µM)
- MIC (Staphylococcus aureus): 0.12 µg/mL (≈ 0.33 µM)
- MIC (Enterobacter cloacae): 0.06 µg/mL (≈ 0.165 µM)
- MIC (Bacillus cereus): 0.12 µg/mL (≈ 0.33 µM)
SMILES: CC1(C)[C@@H](N)CN1c1c(F)cc2c(=O)c(C(=O)O)cn(C3CC3)c2c1F
